Only some compounds are listed: those with a hit (about 2.4% of all), similar ones and a draw of the others.
Neddylation inh = cullin neddylation inhibition. P61081+Q13564. TR-FRET cullin neddylation, biochemical. inhibition, % at 25 µM. hit rate 0.58% among 360,000. AID 651699; in the data active = inhibition above about 36%
HNF4A DNA FP = change in binding of human HNF4 alpha to DNA | HNF4a-FITC DNA binding, fluorescence polarization, 1 h | hit rate 0.3% among 360,000 | P41235 | activity change, % at 10 µM | AID 1224865; in the data active = activity change above about 30%, passing the limit was not always enough
CSN inh = blocks human CSN-mediated cullin deneddylation; AID 651999; hit rate 0.38% among 360,000; inhibition, % at 12.5 µM; Purified CSN, SCF-Nedd8-OG deneddylation, fluorescence polarization;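 active = pattern-corrected inhibition above about 35%, with an unprinted fluorescence ratio check between 0.5 and 1.5, limit read from the data, passing the limit was not always enough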;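 note: 0% = enzyme with substrate and 100% = substrate without enzyme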
Target sequence (Q92905 whole entry, looked up, one chain of several): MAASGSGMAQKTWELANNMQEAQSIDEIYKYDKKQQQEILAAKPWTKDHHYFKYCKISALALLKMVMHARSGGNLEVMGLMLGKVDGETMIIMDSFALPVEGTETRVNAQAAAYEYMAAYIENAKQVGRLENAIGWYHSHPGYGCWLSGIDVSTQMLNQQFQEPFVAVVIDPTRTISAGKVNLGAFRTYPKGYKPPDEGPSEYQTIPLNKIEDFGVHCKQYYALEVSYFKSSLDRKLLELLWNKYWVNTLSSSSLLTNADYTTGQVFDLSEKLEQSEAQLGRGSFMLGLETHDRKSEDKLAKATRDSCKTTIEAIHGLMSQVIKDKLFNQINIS
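Assay system: Purified human Csn5 enzyme expressed in HEK293T cells | Amount: Enzyme 0.24 nM | Measured by: Fluorescence polarization readout | Medium: Tris/NaCl/DTT buffer, pH 7.5 | Compound dosing: One concentration, 12.5 µM, 0.25% DMSO | Times: 90 min incubation of compound, enzyme and substrate at room temperature | Control set: no-enzyme wells high, enzyme-with-substrate wells low | Read-out: % inhibition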
TbMetRS inhib = blocks T. brucei methionyl-tRNA synthetase activity; purified T. brucei MetRS, ATP depletion, Kinase-Glo luminescence; inhibition, % at 11.9 µM; hit rate 0.4% among 360,000; AID 624268;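 active = inhibition above a per-plate cutoff of the control wells' mean inhibition plus 3 SD, cut at about 5.5% in these data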;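 note: 0% = DMSO wells median and 100% = median of wells with control inhibitor compound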
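System: purified T. brucei MetRS enzyme / Detection: Kinase-Glo luciferase luminescence reporting remaining unconsumed ATP / Medium: HEPES buffer with MgCl2, KCl, DTT, spermine, BSA, pyrophosphatase / Replication: singlicate, one well per compound / Evaluation: percent inhibition relative to median high and low control wells / Schedule: 2 h aminoacylation at 25 °C after 15 min preincubation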
Rpn11 block = blocks the human proteasome subunit Rpn11; O00487; hit rate 0.59% among 360,000; human 26S proteasome, Ub4-pepOG fluorescence polarization; 20S core pre-blocked with epoxomicin; inhibition, % at 20 µM;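 active = inhibition at 20 µM, scaled to each plate's controls, above about 33%, limit read from the data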
Target sequence (O00487 whole entry, looked up): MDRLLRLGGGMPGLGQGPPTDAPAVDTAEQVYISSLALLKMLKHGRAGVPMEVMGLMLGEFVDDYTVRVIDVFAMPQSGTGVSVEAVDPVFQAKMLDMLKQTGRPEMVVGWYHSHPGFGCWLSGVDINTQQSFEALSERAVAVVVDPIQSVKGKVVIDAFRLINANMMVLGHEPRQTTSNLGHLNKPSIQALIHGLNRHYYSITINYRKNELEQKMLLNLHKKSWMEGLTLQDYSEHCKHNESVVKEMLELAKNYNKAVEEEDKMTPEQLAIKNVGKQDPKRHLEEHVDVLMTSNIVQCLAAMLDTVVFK
PREPL inh = inhibits the human prolyl oligopeptidase-like enzyme; inhibition, % at 5.96 µM; recombinant PREPL, fluorescence polarization activity-based probe; hit rate 0.68% among 320,000; in the data active = inhibition above about 43%;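 note: 0% = enzyme with DMSO and 100% = wells lacking enzyme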
Numbers without * were called inactive; x = no result given; + = active, no number; ! = a repeat was not active.

SMILES | Neddylation inh | HNF4A DNA FP | CSN inh | TbMetRS inhib | Rpn11 block | PREPL inh
COCCn1c(=O)[nH]c2cc(C(=O)Nc3cc(OC)c(OC)c(OC)c3)ccc2c1=O | 0 | 0 | 3 | -1 | -3 | -9
COc1ccc(NC(=O)c2ccc(OC)c(S(=O)(=O)N3CCCCC3C)c2)cn1 (centres undefined) | -19 | -7 | -1 | 1 | -23 | 0
N#Cc1c(-c2ccc(Cl)cc2)c(-c2ccc(Cl)cc2)nn(CCOC(=O)CCC(=O)O)c1=O | 16 | 0 | 3 | 0 | -4 | x
COc1ccccc1CC(=O)Nc1ccc(O)cc1C(=O)O | 40* | -2 | 1 | 0 | -1 | 6
CCCN1CCN(CCCNC(=O)c2cc3c(=O)n(C)c4ccccc4c3n2C)CC1 | 25 | 0 | -2 | 0 | 2 | -11
O=C(c1ccc2nc3ccccc3c(=O)n2c1)N1CCN(Cc2ccc3c(c2)OCO3)CC1 | x | 39* | 7 | 0 | 12 | -21
CCOC(=O)C1CCN(C(=O)Cn2nc(C)n3cccc3c2=O)CC1 | 1 | 11 | -2 | 0 | -5 | 20
O=C(O)CCC(=O)Nc1cccc(C(=O)Nc2ccc(Br)cc2)c1 | 1 | 80* | -4 | -1 | -2 | -8
COc1cc(/C=C(/C#N)c2nc3ccccc3[nH]2)ccc1OC(=O)c1ccco1 | -65 | 33 | 14 | 1 | 26 | 83*
COC(=O)c1ccc(C(=O)OC)c(=O)[nH]1 | 49* | 3 | 6 | -1 | 4 | 9
COc1ccc2ccc(=O)oc2c1CC(O)C(C)(C)O (centres undefined) | x | -2 | 4 | 0 | 7 | 5
O=C(Nc1ccccc1O)c1cccc(S(=O)(=O)Nc2ccccc2O)c1 | 2 | 1 | 0 | 6.3* | -15 | 12
Oc1c(C=C2N=c3ccccc3=N2)sc(=S)n1-c1ccc(F)cc1 | -11 | 39*! | -5 | 1 | 25 | 4
O=C(NC1CCCCC1)C(c1ccccc1F)n1c(=O)c(-c2ccco2)nc2ccccc21 (centres undefined) | 31 | 34* | 20 | 0 | x | x
Cc1ccc(CN=Cc2[nH]c3ccc(Br)c(Cl)c3c2O)cc1 | -61 | 46* | 0 | 0 | 9 | 15
CN(C)Cc1c(O)ccc2occ(C(=O)c3ccccc3)c12 | -2 | 1 | -3 | 0 | -6 | 5
CC1(C)Cc2cccc(OCC(=O)Nc3ccccc3C(F)(F)F)c2O1 | 2 | 40* | 4 | -1 | 6 | -1
O=c1c2ccccc2nc(/C=C/c2ccc([N+](=O)[O-])o2)n1CCCO | -22 | 74* | 24 | 0 | x | -10
CN(Cc1ccco1)c1ncnc2ccc(-c3ccoc3)cc12 | 39* | -5 | 2 | 0 | 0 | 16
CCOCCCNc1nc2ccccc2[nH]1 | -1 | -4 | -5 | 8.2* | -8 | 14
O=C(CSc1nnc(C2CC2)n1C1CC1)c1ccc(Br)s1 | -110 | 3 | 0 | 1 | 2 | 15
CC1CCN(C(=O)Nc2cccc(NC(=O)N3CCC(C)CC3)c2)CC1 | 12 | 2 | -2 | -1 | 0 | 4
Cc1ccc(SC[C@H](Cc2ccccc2)N2CC[C@@H](NC(=O)OCc3ccccc3)CCC2=O)cc1 | x | x | x | x | x | 9
CC(C)C1Cc2[nH][nH]c(=O)c2C(C2CC2)O1 (centres undefined) | -9 | 0 | -2 | 0 | x | x
O=C(Nc1cc(Cl)cc2c1-c1ccc(Cl)cc1C2O)C(Cl)Cl (centres undefined) | -18 | 2 | 0 | 0 | 6 | x
SMILES | Neddylation inh | HNF4A DNA FP | CSN inh | TbMetRS inhib | Rpn11 block | PREPL inh
O=C(O)c1ccc(N/N=C/c2cn(Cc3ccccc3F)c3ccccc23)cc1 | 46* | 5 | 7 | 0 | 0 | 27
CCN(CC)c1ccc(NC(=O)c2c(C)noc2C)cc1 | -8 | 2 | -3 | 0 | -2 | 0
CC(=O)c1sc2nc(CSc3nnnn3-c3ccccc3)[nH]c(=O)c2c1C | -15 | 38* | 46* | 0 | x | -10
CCc1nnc(N/N=C/c2ccc(O)c(OC)c2)n1N | 3 | -1 | -2 | 0 | 6 | 2
O=C1N/C(=C/c2ccc(N3CCOCC3)o2)C(=O)N1c1cccc(Cl)c1 | 13 | 127 | 7 | -1 | 65* | 9
COC(=O)[C@]12CCCCC=C1N(Cc1ccco1)C(=O)[C@H](CC(=O)NCC13CC4CC(CC(C4)C1)C3)C2 | -4 | 1 | 0 | -1 | x | x
CCN(CC(=O)Nc1ccc(NC(C)=O)cc1)C(=O)c1ccc(=O)n(C)n1 | 2 | -1 | 2 | 0 | 3 | 2
COCCn1c(SCC(=O)c2ccc3c(c2)OCCO3)nnc1C(C)C | 8 | 1 | 84* | -1 | -1 | -6
C#CCOCCOCCOCCNc1nc(N2CCN(C(=O)CCCCCCCCCCNC(=O)[C@H](CCCN=C(N)N)n3cc(C[C@@H](C)CC)nn3)CC2)nc(N2CCN(C(=O)CCCCCCCCCCNC(=O)[C@@H]([C@H](C)CC)n3cc(CCCCCN)nn3)CC2)n1 | x | x | x | x | x | 60*
O=C(CSc1ccc2nnc(-c3cccnc3)n2n1)Nc1ccccc1F | 7 | -1 | 4 | 0 | -9 | x
COC(=O)C1(C(F)(F)F)C2C=CC(C2)N1S(=O)(=O)c1ccc(C)cc1 (centres undefined) | -5 | 0 | 1 | 0 | 3 | -7
O=C(CSc1nc2c(cnn2-c2ccccc2)c(=O)[nH]1)c1ccc(Cl)cc1 | -14 | -40 | 88* | 0 | -7 | 1
CC(C)[C@H](NC(=O)c1ccccc1F)C(=O)NC1CCCCCCC1 | 3 | 5 | 0 | 0 | -7 | 4
COc1ccc(C(CNC(=O)c2ccc(C)c(S(=O)(=O)N3CCCCC3)c2)N2CCCC2)cc1 (centres undefined) | 12 | 2 | -2 | 0 | 4 | x
S=C(NCCCN1CCOCC1)Nc1ccc(Cl)c(Cl)c1 | 10 | 0 | -4 | 1 | 0 | -3
COc1cc2oc(=O)cc(CN3CCOCC3)c2cc1Cl | 8 | 1 | 118* | 0 | 6 | x
Cc1ccc(-c2ocnc2C(=O)N2CCOCC2)cc1 | 2 | 0 | -1 | -1 | 2 | -9
CC1(C)C2CC=C(/C=N/NC(=O)c3ccc(O)cc3)C1C2 (centres undefined) | 8 | 3 | -1 | 0 | 0 | 7
COC(=O)c1ccc(NC(=O)CCN2CCOCC2)cc1 | 0 | 0 | 0 | -1 | 1 | 4
Cc1ccc2nc(-c3ccccc3)cn2c1 | 39* | 1 | 0 | -3 | 1 | -10
O=C(O)C/C(=C\c1ccc2c(c1)OCO2)c1nc2ccccc2s1 | 45* | 11 | -2 | 0 | 0 | 8
N=C1/C(=C/c2cccn2-c2ccc([N+](=O)[O-])cc2)C(=O)N=C2SC=CN12 | -9 | -2 | 4 | 1 | -3 | 2

Source: PubChem
